Bioassay records: PubChem, several laboratories
NSD2 HMT inh: NSD2 histone methyltransferase inhibitors, primary screen, biochemical, AlphaScreen, single concentration, set 2. Histone-lysine N-methyltransferase NSD2 (Homo sapiens), O96028. NSD2 peptide methylation, 120 min. inhibition, % at 12.5 µM. 310,000 compounds, 0.54% hits. AID 743445, 2014; in the data active means inhibition above about 50%
TDP2 inh: human TDP2 enzyme inhibitors, primary screen, biochemical, epi absorbance, recombinant enzyme; inhibition, % at 12.8 µM; 370,000 compounds, 0.34% hits; T5PNP hydrolysis, p-nitrophenol absorbance 415 nm; Tyrosyl-DNA phosphodiesterase 2 (Homo sapiens), O95551;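 active means inhibition above the mean of all tested compounds plus 3 SD, set per campaign, cut at about 25% in these data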;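 further: 0% = DMSO with enzyme and 100% = buffer with substrate but no TDP2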
Target sequence (O95551 whole entry, looked up): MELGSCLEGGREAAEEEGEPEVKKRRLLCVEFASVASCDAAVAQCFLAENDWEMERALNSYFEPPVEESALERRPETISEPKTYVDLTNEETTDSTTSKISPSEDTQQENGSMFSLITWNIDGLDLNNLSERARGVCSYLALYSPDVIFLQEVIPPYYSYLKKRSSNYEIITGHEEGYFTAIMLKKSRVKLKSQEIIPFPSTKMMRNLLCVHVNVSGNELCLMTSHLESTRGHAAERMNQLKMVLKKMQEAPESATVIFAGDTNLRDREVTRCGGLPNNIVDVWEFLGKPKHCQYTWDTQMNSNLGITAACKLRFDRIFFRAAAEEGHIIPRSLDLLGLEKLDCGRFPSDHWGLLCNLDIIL
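Evaluation: % inhibition relative to enzyme-containing and enzyme-free wells. Material: recombinant human TDP2. Benchmarks: enzyme-free and DMSO wells. Timing: enzyme reaction with compound for 2 h at 37 °C. Compound dosing: 12.8 µM only. Measured by: p-Nitrophenol epi absorbance. Reagent: T5PNP substrate at 5 mM, a TopII-DNA adduct mimic. Replication: single well per compound.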
UCH37 DUB inh: inhibitors of human UCH37 deubiquitinase, primary screen, biochemical, Ub-AMC cleavage, fluorescence; Ubiquitin carboxyl-terminal hydrolase isozyme L5 (Homo sapiens), Q9Y5K5; purified proteasome/UCH37; inhibition, % (no concentration beside the values); 330,000 compounds, 0.33% hits; AID 588478, 2011;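 active means mean inhibition over replicate wells above about 20%, limit read from the data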;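 further: 0% = compound-free wells with enzyme and 100% = wells lacking proteasome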
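Signal – fluorescence, ex 355 nm, em 460 nm · System – Proteasome-bound UCH37 · Input – 0.15 nM proteasome as dispensed · Timing – 30 min preincubation with enzyme, 25 min cleavage at room temperature · Read-out basis – percent inhibition of cleavage signal versus uninhibited and no-proteasome wells · Medium – Tris-HCl pH 7.4 with ATP-MgCl2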
CASP6 VEID inh: human caspase-6 inhibitors, primary screen, biochemical, VEID-R110 fluorescence, single point, set 2; P55212; purified caspase-6, Z-VEID-R110 cleavage fluorescence; inhibition, % at 12.5 µM; 350,000 compounds, 0.53% hits; AID 686996, 2013;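 active means mean inhibition across replicates at least about 35%, with every replicate also reaching that limit, limit read from the data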;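 further: 0% = median of neutral control wells and 100% = no fluorescence left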
LEDGF integ inh: blockers of LEDGF/p75-dependent integrase strand transfer – biochemical, TR-FRET, high throughput, primary screen; HIV-1 integrase (with human LEDGF/p75); TR-FRET IN-LEDGF/p75 DNA integration, Eu/Cy5; inhibition, % at 3.7 µM; 370,000 compounds, 0.64% hits; AID 743269, 2014;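 active means inhibition above the screen-wide mean plus 3 SD, cut at about 13% in these data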;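 further: signal is the Cy5 over europium emission ratio at 671 and 618 nm; 0% = plate median of compound wells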
UCH37 confirm: retest of human UCH37 deubiquitinase inhibitors, confirmation, biochemical, Ub-AMC cleavage rate, fluorescence. shares compounds with UCH37 DUB inh. Proteasome-bound UCH37. inhibition, % at 20 µM. 480 compounds, 27% hits. AID 624100, 2012;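 active means average inhibition over replicates above about 50%, so the earlier screening hit is confirmed, limit read from the data; inactive means the rest, counted as false positives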;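 further: based on cleavage rate fitted by regression over a 30 min kinetic read; 0% = proteasome plus Ub-AMC and 100% = Ub-AMC without proteasome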
CASP1 counter: human caspase-1 inhibitors, dose response, selectivity assay for caspase-6 inhibitor project, biochemical, Z-YVAD-R110 fluorescence, cherry-pick, set 2 | shares compounds with CASP6 VEID inh | purified caspase-1, Z-YVAD-R110 cleavage fluorescence | activity change, negative = inhibition, % at 35 µM | 100 tested, under 10 active | AID 743289, 2014;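 active means compounds lowering fluorescence whose fitted half-maximal concentration is no more than twice their top tested dose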
An asterisk follows results filed as active; · = not tested or not shown. Sampled rows, rich in hits. Any-hit rate of the full collection: about 1.3%.

SMILES | NSD2 HMT inh | TDP2 inh | UCH37 DUB inh | CASP6 VEID inh | LEDGF integ inh | UCH37 confirm | others
CCCCC(=NO)c1c(C)[nH]c2ccccc12 | · | · | -0.6 | · | · | ·
CN1C(=O)C(=Cc2ccc(N3CCCCCC3)o2)C(=O)N(C)C1=S | 4.5 | -6.5 | 14.8 | · | 6.3 | ·
Cc1cc(/C=C2\C(=O)NC(=O)N(C)C2=O)c(C)n1-c1ccc2c(c1)OCO2 | -8.0 | -5.5 | -3.7 | · | -2.4 | ·
O=C1NC(=O)N(c2ccc3c(c2)OCO3)C(=O)/C1=C\c1ccc(N2CCCCC2)o1 | 9.7 | 0.7 | 28.7* | 17.5 | -3.6 | 43.8
CC(CCc1c[nH]c2ccccc12)=NO | · | · | 1.2 | · | · | ·
Cc1cccc(N2C(=O)/C(=C/c3ccc(N4CCN(C)CC4)o3)C(=O)NC2=S)c1C | 50.6* | -4.4 | 22.1* | 16.9 | 14.0* | ·
COC(=O)C1=C(c2cccc(C#N)c2)C[C@@H]2CC[C@H]1N2C(=O)NCc1cccc2ccccc12 | · | -3.6 | 46.5* | 0.6 | -0.7 | 12.8
CCOc1ccc(N2C(=O)/C(=C\c3cccs3)C(=O)NC2=S)cc1 | 5.0 | 9.5 | 4.1 | 3.1 | 2.8 | ·
CCCC12CN3CCN(CC(C3)C1=NNC(=O)c1ccncc1)C2 | · | · | 1.1 | · | · | ·
Cn1ncnc2c(=O)n(C)c(=O)nc1-2 | 4.7 | · | 99.9* | · | · | 99.8*
CCOc1ccc(N2C(=O)/C(=C/c3ccco3)C(=O)NC2=S)cc1 | · | · | 29.4* | · | · | 99.2*
CC(Cl)(Cl)C(=NP(=S)(N1CCOCC1)N1CCOCC1)N1CCOCC1 | · | · | 1.2 | · | · | ·
CCOc1ccc(-n2c(O)c(C=Nc3ccc(N4CCOCC4)cc3)c(=O)[nH]c2=O)cc1 | 8.6 | -12.9 | 44.6* | · | -5.2 | 12.4
CN1C(=O)C(=Cc2ccc(N3CCOCC3)o2)C(=O)N(C)C1=O | 3.0 | 0.8 | 30.2* | · | 6.3 | 24.2
CN1C(=O)C(Cc2cccc3ccccc23)C(=O)N(C)C1=O | · | · | 40.3* | · | · | 1.6
Cc1nc2ccccc2c(=O)n1N=Cc1cc(Br)cc(Br)c1O | · | · | -0.5 | · | · | ·
O=C1NC(=O)C(Nc2ccccc2)C(=O)N1 | 6.3 | 4.4 | 63.9* | 0.8 | 4.7 | -3.6
CN1CCc2cc3c(c4c2C1Cc1ccccc1-4)OCO3 (stereo unspecified) | 10.3 | 23.4 | · | 84.3* | 8.8 | · | CASP1 counter=-0.6
COc1ccc(N2C(=O)/C(=C/c3ccc(C)o3)C(=O)NC2=S)c(OC)c1 | 46.8 | 1.1 | 2.1 | 37.8* | 11.3 | ·
CN1C(=O)C(Cc2ccc(OCc3ccccc3)cc2)C(=O)N(C)C1=O | 38.2 | 4.2 | 10.9 | 1.0 | -3.1 | ·
COC(=O)c1cc(C(O)(C(=O)OC)C(F)(F)F)c(N=CN(C)C)s1 (stereo unspecified) | · | · | 7.8 | · | · | ·
Cc1cc2c(C(C)C)c(O)c(O)c(C=O)c2c(O)c1-c1c(C)cc2c(C(C)C)c(O)c(O)c(C=O)c2c1O | · | 7.4 | · | 17.9 | 66.4* | ·
CCc1ccccc1N1C(=O)NC(=O)/C(=C\c2cc(C)n(C)c2C)C1=O | 2.2 | -3.6 | 7.4 | -0.3 | 2.3 | ·
O=C(N=Nc1c(O)[nH]c(=O)[nH]c1=O)C1COc2ccccc2O1 (stereo unspecified) | 3.0 | 3.7 | 32.0* | 2.4 | 1.7 | 5.0
Cc1ccccc1N1C(=O)NC(=O)/C(=C\c2cc(Br)c(N3CCOCC3)o2)C1=O | 25.1 | 13.4 | 23.1* | · | 1.7 | ·
COC(=O)C1=C(c2cccc(C#N)c2)C[C@@H]2CC[C@H]1N2C(=O)NCc1ccc(F)cc1 | · | 7.0 | -0.7 | -1.4 | -1.4 | ·
Cc1ccccc1N1C(=O)NC(=O)/C(=C/c2ccc(N3CCOCC3)o2)C1=O | 0.8 | 13.7 | 21.1* | -5.9 | 2.5 | ·
